The text below walks through data of ChEMBL document CHEMBL1772954, “Antifungal, cytotoxic and SAR studies of a series of N-alkyl, N-aryl and N-alkylphenyl-1,4-pyrrolediones and related compounds” (Bioorg Med Chem, 2011).

≈ marks a conversion by molar mass, not a printed value.

As usually defined, the MFC is the smallest concentration meeting the test's criterion for killing the fungus. Read a high MFC as less potent killing. By MIC is commonly meant the smallest concentration in the dilution series that meets the test's criterion for growth inhibition. A low value points to inhibition by little substance.

Holding throughout (format): functional
One experiment has as its system Aspergillus niger. Briefly: Antifungal activity against Aspergillus niger ATCC 9029. The essentials:
(§1)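 Broth microdilution per CLSI M38-A2 in RPMI-1640 with MOPS at pH 7.0. Inoculum 1-5 × 10^3 CFU/mL, with twofold compound dilutions spanning 250-0.24 µg/ml (final DMSO <1%). Plates incubated at 35 °C, moist and dark, and read when the control fungus had grown. MIC is total growth inhibition. MFC comes from subculturing clear wells in duplicate onto SDA.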

The test system of another experiment is Candida albicans. Briefly: Antifungal activity against Candida albicans ATCC 10213. The essentials: (§2)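 CLSI M27-A3 broth microdilution in RPMI-1640 buffered to pH 7.0 with MOPS. Inoculum 1-5 × 10^3 CFU/mL. Compound twofold dilutions from 250 to 0.24 µg/ml, final DMSO <1%. Incubated at 35 °C in a moist, dark chamber and read at 48 h. MIC is the lowest concentration giving total growth inhibition. For MFC, 5 µL from clear wells was plated in duplicate on SDA; MFC is the lowest concentration with no growth.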

Another experiment deals with Aspergillus flavus. Briefly: Antifungal activity against Aspergillus flavus ATCC 9170. In a few lines:
as §1

In a further experiment the test system is Candida tropicalis. Briefly: Antifungal activity against Candida tropicalis C 131 2000. In a few lines:
as §2

For the next experiment, the system named is Cryptococcus neoformans. The experiment in a line: Antifungal activity against Cryptococcus neoformans ATCC 32264. In a few lines: as §2
A further experiment has as its system Aspergillus fumigatus. Briefly: Antifungal activity against Aspergillus fumigatus ATCC 26934. The essentials: as §1
For a further experiment, the system named is Trichophyton rubrum. Briefly: Antifungal activity against Trichophyton rubrum C 113 2000. The essentials: (§3)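 Dermatophytes tested by CLSI M38-A2 microdilution in MOPS-buffered RPMI-1640 at pH 7.0. Inoculum 1-5 × 10^3 CFU/mL; compounds 250 to 0.24 µg/ml in twofold steps, final DMSO <1%. Incubated at 28 °C in a moist, dark chamber and read according to control growth. MIC is the lowest concentration with complete inhibition. MFC is the lowest concentration with no growth after duplicate subculture on SDA.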

Experiment [1] concerns Trichophyton mentagrophytes. The experiment in a line: Antifungal activity against Trichophyton mentagrophytes ATCC 9972. In a few lines: as §3
Another experiment concerns Saccharomyces cerevisiae. The experiment in a line: Antifungal activity against Saccharomyces cerevisiae ATCC 9763. The essentials: as §2
Another experiment concerns Nannizzia gypsea. The experiment in a line: Antifungal activity against Microsporum gypseum C 115 2000. The essentials:
as §3

On to `O=C(O)/C=C\C(=O)NCCc1ccccc1`, for which the MFC with Aspergillus niger, against Candida albicans, with Aspergillus flavus, against Candida tropicalis, with Cryptococcus neoformans and in the experiment on Aspergillus fumigatus was greater than 250 µg/mL each time. Also, the MFC (in the experiment with Trichophyton rubrum; in experiment [1]; against Saccharomyces cerevisiae; against Nannizzia gypsea) was greater than 250 µg/mL throughout. The minimum inhibitory concentration (MIC) against Aspergillus niger was greater than 250 µg/mL; in the experiment on Aspergillus flavus, greater than 250 µg/mL; with Candida tropicalis it was greater than 250 µg/mL; in the experiment on Cryptococcus neoformans, greater than 250 µg/mL; against Aspergillus fumigatus, greater than 250 µg/mL; in the experiment on Trichophyton rubrum, 250 µg/mL (≈ 1140 µM). Moreover, the minimum inhibitory concentration (MIC) in experiment [1] is greater than 250 µg/mL; in the experiment on Saccharomyces cerevisiae, greater than 250 µg/mL; in the experiment on Nannizzia gypsea, 250 µg/mL (≈ 1140 µM).

`O=C1C=CC(O)N1Cc1ccccc1` (stereo not drawn): the MFC against Aspergillus niger, against Candida albicans, against Aspergillus flavus, with Candida tropicalis, in the experiment on Cryptococcus neoformans and in the experiment on Aspergillus fumigatus was greater than 250 µg/mL each time. For the same compound, the minimum fungicidal concentration (MFC) (with Trichophyton rubrum; in experiment [1]; against Saccharomyces cerevisiae; against Nannizzia gypsea) was greater than 250 µg/mL each time. Also, the MIC is greater than 250 µg/mL in the experiment with Aspergillus niger; greater than 250 µg/mL with Candida albicans; greater than 250 µg/mL in the experiment with Aspergillus flavus; greater than 250 µg/mL with Candida tropicalis; 250 µg/mL (≈ 1320 µM) in the experiment on Cryptococcus neoformans; greater than 250 µg/mL in the experiment on Aspergillus fumigatus. The MIC (in the experiment on Trichophyton rubrum; in experiment [1]; against Saccharomyces cerevisiae; against Nannizzia gypsea) was greater than 250 µg/mL each time.

Take `CC1=CC(=O)N(Cc2ccccc2)C1O` (stereo not drawn): the minimum fungicidal concentration (MFC) with Aspergillus niger, with Candida albicans, against Aspergillus flavus, against Candida tropicalis, with Cryptococcus neoformans and against Aspergillus fumigatus was greater than 250 µg/mL each time. The minimal fungicidal concentration (MFC) (with Trichophyton rubrum; in experiment [1]; in the experiment with Saccharomyces cerevisiae; against Nannizzia gypsea) was greater than 250 µg/mL each time. Also, the MIC in the experiment with Aspergillus niger, in the experiment with Candida albicans, in the experiment with Aspergillus flavus, in the experiment with Candida tropicalis, against Cryptococcus neoformans and against Aspergillus fumigatus was greater than 250 µg/mL throughout. In addition, the minimal inhibitory concentration (MIC) (in the experiment with Trichophyton rubrum; in [1]; in the experiment on Saccharomyces cerevisiae; against Nannizzia gypsea) was greater than 250 µg/mL each time.

In the case of `O=C1C(c2ccccc2)=C(c2ccccc2)C(=O)N1CCc1ccccc1`, the minimum fungicidal concentration (MFC) against Aspergillus niger, against Candida albicans, in the experiment with Aspergillus flavus, in the experiment with Candida tropicalis, in the experiment on Cryptococcus neoformans and against Aspergillus fumigatus was greater than 250 µg/mL throughout. Also, the minimum fungicidal concentration (MFC) (in the experiment on Trichophyton rubrum; in experiment [1]; with Saccharomyces cerevisiae; against Nannizzia gypsea) was greater than 250 µg/mL in each case. The minimal inhibitory concentration (MIC) with Aspergillus niger, against Candida albicans, with Aspergillus flavus, in the experiment on Candida tropicalis, against Cryptococcus neoformans and in the experiment on Aspergillus fumigatus was greater than 250 µg/mL in each case. Further, the MIC (in the experiment on Trichophyton rubrum; in [1]; with Saccharomyces cerevisiae; with Nannizzia gypsea) was greater than 250 µg/mL in each case.

With `CC1=C(C)C(=O)N(CCCCc2ccccc2)C1=O`, the MFC against Aspergillus niger, in the experiment with Candida albicans, in the experiment on Aspergillus flavus, with Candida tropicalis, with Cryptococcus neoformans and against Aspergillus fumigatus was greater than 250 µg/mL each time. Also, the minimum fungicidal concentration (MFC) with Trichophyton rubrum is 250 µg/mL (≈ 972 µM); in [1] it was greater than 250 µg/mL; in the experiment with Saccharomyces cerevisiae, greater than 250 µg/mL; in the experiment with Nannizzia gypsea, greater than 250 µg/mL. Besides, the MIC with Aspergillus niger, in the experiment with Candida albicans, in the experiment with Aspergillus flavus, in the experiment on Candida tropicalis, against Cryptococcus neoformans and with Aspergillus fumigatus was greater than 250 µg/mL throughout. Moreover, the MIC with Trichophyton rubrum was 125 µg/mL (≈ 486 µM); in experiment [1], 125 µg/mL (≈ 486 µM); with Saccharomyces cerevisiae it was greater than 250 µg/mL; against Nannizzia gypsea, 250 µg/mL (≈ 972 µM).

For `CC1=C(C)C(=O)N(CCc2ccccc2)C1=O`, the minimal fungicidal concentration (MFC) with Aspergillus niger, against Candida albicans, with Aspergillus flavus, against Candida tropicalis, against Cryptococcus neoformans and in the experiment with Aspergillus fumigatus was greater than 250 µg/mL each time. In addition, the MFC is 250 µg/mL (≈ 1090 µM) against Trichophyton rubrum, greater than 250 µg/mL in [1], greater than 250 µg/mL in the experiment on Saccharomyces cerevisiae and greater than 250 µg/mL in the experiment with Nannizzia gypsea. The MIC with Aspergillus niger is greater than 250 µg/mL; in the experiment with Candida albicans it was greater than 250 µg/mL; in the experiment on Aspergillus flavus it was greater than 250 µg/mL; in the experiment on Candida tropicalis, greater than 250 µg/mL; against Cryptococcus neoformans, 250 µg/mL (≈ 1090 µM); in the experiment with Aspergillus fumigatus, greater than 250 µg/mL. In addition, the minimal inhibitory concentration (MIC) in the experiment with Trichophyton rubrum was 62.5 µg/mL (≈ 273 µM); in [1], 250 µg/mL (≈ 1090 µM); in the experiment on Saccharomyces cerevisiae, greater than 250 µg/mL; against Nannizzia gypsea, 250 µg/mL (≈ 1090 µM).

With `O=C1CCC(=O)N1c1ccccc1`, the MFC against Aspergillus niger, with Candida albicans, with Aspergillus flavus, in the experiment on Candida tropicalis, against Cryptococcus neoformans and against Aspergillus fumigatus was greater than 250 µg/mL each time. Further, the minimum fungicidal concentration (MFC) (against Trichophyton rubrum; in experiment [1]; against Saccharomyces cerevisiae; against Nannizzia gypsea) was greater than 250 µg/mL each time. Also, the minimum inhibitory concentration (MIC) in the experiment on Aspergillus niger, against Candida albicans, against Aspergillus flavus, in the experiment on Candida tropicalis, against Cryptococcus neoformans and in the experiment with Aspergillus fumigatus was greater than 250 µg/mL in each case. In addition, the MIC (with Trichophyton rubrum; in [1]; in the experiment on Saccharomyces cerevisiae; in the experiment on Nannizzia gypsea) was greater than 250 µg/mL throughout.

For the compound `O=C1C(c2ccccc2)=C(c2ccccc2)C(=O)N1CCCCc1ccccc1`, the MFC against Aspergillus niger, in the experiment on Candida albicans, against Aspergillus flavus, against Candida tropicalis, in the experiment with Cryptococcus neoformans and against Aspergillus fumigatus was greater than 250 µg/mL each time. Further, the minimum fungicidal concentration (MFC) (against Trichophyton rubrum; in [1]; in the experiment on Saccharomyces cerevisiae; against Nannizzia gypsea) was greater than 250 µg/mL throughout. For the same compound, the MIC against Aspergillus niger, against Candida albicans, with Aspergillus flavus, in the experiment with Candida tropicalis, against Cryptococcus neoformans and in the experiment with Aspergillus fumigatus was greater than 250 µg/mL throughout. Moreover, the minimum inhibitory concentration (MIC) (with Trichophyton rubrum; in [1]; with Saccharomyces cerevisiae; in the experiment on Nannizzia gypsea) was greater than 250 µg/mL each time.

Take `O=C(O)/C=C\C(=O)NCCCc1ccccc1`: the MFC against Aspergillus niger, in the experiment with Candida albicans, with Aspergillus flavus, with Candida tropicalis, in the experiment with Cryptococcus neoformans and with Aspergillus fumigatus was greater than 250 µg/mL in each case. Besides, the minimum fungicidal concentration (MFC) (in the experiment on Trichophyton rubrum; in [1]; against Saccharomyces cerevisiae; with Nannizzia gypsea) was greater than 250 µg/mL throughout. In addition, the MIC is greater than 250 µg/mL in the experiment on Aspergillus niger; greater than 250 µg/mL in the experiment on Aspergillus flavus; greater than 250 µg/mL against Candida tropicalis; greater than 250 µg/mL with Cryptococcus neoformans; greater than 250 µg/mL with Aspergillus fumigatus; 250 µg/mL (≈ 1070 µM) with Trichophyton rubrum. Further, the minimal inhibitory concentration (MIC) in [1] was greater than 250 µg/mL; in the experiment on Saccharomyces cerevisiae, greater than 250 µg/mL; in the experiment on Nannizzia gypsea, 250 µg/mL (≈ 1070 µM).

On to `O=C1C(Cl)=C(Cl)C(=O)N1c1ccccc1`, for which the minimum fungicidal concentration (MFC) in the experiment with Aspergillus niger, in the experiment on Candida albicans, with Aspergillus flavus, in the experiment on Candida tropicalis, with Cryptococcus neoformans and against Aspergillus fumigatus was greater than 250 µg/mL in each case. Moreover, the minimum fungicidal concentration (MFC) (against Trichophyton rubrum; in experiment [1]; with Saccharomyces cerevisiae; with Nannizzia gypsea) was greater than 250 µg/mL throughout. The MIC against Aspergillus niger, against Candida albicans, in the experiment with Aspergillus flavus, against Candida tropicalis, against Cryptococcus neoformans and with Aspergillus fumigatus was greater than 250 µg/mL in each case. The minimal inhibitory concentration (MIC) (with Trichophyton rubrum; in experiment [1]; with Saccharomyces cerevisiae; against Nannizzia gypsea) was greater than 250 µg/mL in each case.

Turning to `CC1=CC(O)N(Cc2ccccc2)C1=O` (stereo not drawn), the MFC against Aspergillus niger, in the experiment on Candida albicans, against Aspergillus flavus, against Candida tropicalis, with Cryptococcus neoformans and against Aspergillus fumigatus was greater than 250 µg/mL each time. Also, the MFC (against Trichophyton rubrum; in experiment [1]; against Saccharomyces cerevisiae; against Nannizzia gypsea) was greater than 250 µg/mL in each case. Also, the MIC against Aspergillus niger, in the experiment with Candida albicans, against Aspergillus flavus, against Candida tropicalis, against Cryptococcus neoformans and in the experiment on Aspergillus fumigatus was greater than 250 µg/mL each time. Also, the MIC (with Trichophyton rubrum; in experiment [1]; against Saccharomyces cerevisiae; against Nannizzia gypsea) was greater than 250 µg/mL each time.
